# Measured values as given in ChEMBL document CHEMBL3779892, “Increasing the binding affinity of VEGFR-2 inhibitors by extending their hydrophobic interaction with the active site: Design, synthesis and biological evaluation of 1-substituted-4-(4-methoxybenzyl)phthalazine derivatives” (Eur J Med Chem, 2016).
# Key:
# Type in all cases: functional
# M14 = test: Growth inhibition of human M14 cells at 10 uM after 48 hrs by sulforhodamine B assay; details: M14, 48 h, read-out: GI
# Outline: (§1)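 Run at NCI on the 60-line panel. Cells grown in RPMI 1640 with 5% FBS and 2 mM L-glutamine, plated at 5000–40,000 cells/well by doubling time, and held 24 h at 37 °C before dosing. Drug (DMSO stock) given at a single final 10 µM in triplicate wells for 48 h. Adherent cells fixed with cold TCA (10% final), suspension cells with 16% TCA. SRB stain read at 515 nm. Percent growth from Tz, C and Ti.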
# [1] = Growth inhibition of human LOXIMVI cells at 10 uM after 48 hrs by sulforhodamine B assay; details: LOX IMVI, read-out: GI; outline: as §1
# [2] = Growth inhibition of human Hs 578T cells at 10 uM after 48 hrs by sulforhodamine B assay; details: read-out: GI; outline: as §1
# [3] = Growth inhibition of human NCI-ADR-RES cells at 10 uM after 48 hrs by sulforhodamine B assay; details: read-out: GI; outline: as §1
# A549 = test: Growth inhibition of human A549 cells at 10 uM after 48 hrs by sulforhodamine B assay; details: A549, 48 h, read-out: GI; outline: as §1
# [4] = Growth inhibition of human OVCAR8 cells at 10 uM after 48 hrs by sulforhodamine B assay; details: OVCAR-8, 48 h, read-out: GI; outline: as §1
# [5] = Growth inhibition of human SNB19 cells at 10 uM after 48 hrs by sulforhodamine B assay; details: SNB-19, 48 h, read-out: GI; outline: as §1
# [6] = Growth inhibition of human SNB75 cells at 10 uM after 48 hrs by sulforhodamine B assay; details: SNB-75, 48 h, read-out: GI; outline: as §1
# KM12 = test: Growth inhibition of human KM12 cells at 10 uM after 48 hrs by sulforhodamine B assay; details: KM12, 48 h, read-out: GI; outline: as §1
# K562 = test: Growth inhibition of human K562 cells at 10 uM after 48 hrs by sulforhodamine B assay; details: K562, 48 h, read-out: GI; outline: as §1
# MDA-MB-435 = test: Growth inhibition of human MDA-MB-435 cells at 10 uM after 48 hrs by sulforhodamine B assay; details: MDA-MB-435, 48 h, read-out: GI; outline: as §1
# MCF7 = test: Growth inhibition of human MCF7 cells at 10 uM after 48 hrs by sulforhodamine B assay; details: MCF7, 48 h, read-out: GI; outline: as §1
# [7] = Growth inhibition of human UO31 cells at 10 uM after 48 hrs by sulforhodamine B assay; details: UO-31, 48 h, read-out: GI
# Outline: (§2)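 NCI-60 panel, adherent cells grown in RPMI 1640 with 5% FBS and 2 mM L-glutamine, plated at 5000–40,000 cells/well and preincubated 24 h at 37 °C, 5% CO2. 10 µM final compound from DMSO stock, triplicate wells, 48 h. Fixed with cold TCA (10% final, 60 min, 4 °C) and stained with 0.4% SRB. Absorbance read at 515 nm; growth calculated against time-zero and control wells.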
# [8] = Growth inhibition of human OVCAR5 cells at 10 uM after 48 hrs by sulforhodamine B assay; details: OVCAR-5, 48 h, read-out: GI; outline: as §1
# SK-MEL-28 = test: Growth inhibition of human SK-MEL-28 cells at 10 uM after 48 hrs by sulforhodamine B assay; details: SK-MEL-28, 48 h, read-out: GI; outline: as §1
# NCI-H23 = test: Growth inhibition of human NCI-H23 cells at 10 uM after 48 hrs by sulforhodamine B assay; details: NCI-H23, 48 h, read-out: GI; outline: as §1
# [9] = Growth inhibition of human SF295 cells at 10 uM after 48 hrs by sulforhodamine B assay; details: SF-295, 48 h, read-out: GI; outline: as §1
# [10] = Growth inhibition of human PC3 cells at 10 uM after 48 hrs by sulforhodamine B assay; details: PC-3, 48 h, read-out: GI; outline: as §1
# T47D = test: Growth inhibition of human T47D cells at 10 uM after 48 hrs by sulforhodamine B assay; details: read-out: GI; outline: as §2
# [11] = Growth inhibition of human OVCAR4 cells at 10 uM after 48 hrs by sulforhodamine B assay; details: OVCAR-4, 48 h, read-out: GI; outline: as §1
# [12] = Growth inhibition of human Caki1 cells at 10 uM after 48 hrs by sulforhodamine B assay; details: CAKI-1, 48 h, read-out: GI; outline: as §1
# [13] = Growth inhibition of human HOP62 cells at 10 uM after 48 hrs by sulforhodamine B assay; details: HOP-62, 48 h, read-out: GI; outline: as §1
# A498 = test: Growth inhibition of human A498 cells at 10 uM after 48 hrs by sulforhodamine B assay; details: A498, 48 h, read-out: GI; outline: as §1
# [14] = Growth inhibition of human TK10 cells at 10 uM after 48 hrs by sulforhodamine B assay; details: TK-10, 48 h, read-out: GI; outline: as §2
# NCI-H322M = test: Growth inhibition of human NCI-H322M cells at 10 uM after 48 hrs by sulforhodamine B assay; details: read-out: GI; outline: as §1
# CCRF-CEM = test: Growth inhibition of human CCRF-CEM cells at 10 uM after 48 hrs by sulforhodamine B assay; details: read-out: GI; outline: as §1
# HT-29 = test: Growth inhibition of human HT-29 cells at 10 uM after 48 hrs by sulforhodamine B assay; details: HT-29, 48 h, read-out: GI; outline: as §1
# [15] = Growth inhibition of human RPMI8226 cells at 10 uM after 48 hrs by sulforhodamine B assay; details: RPMI-8226, 48 h, read-out: GI; outline: as §1
# NCI-H522 = test: Growth inhibition of human NCI-H522 cells at 10 uM after 48 hrs by sulforhodamine B assay; details: NCI-H522, 48 h, read-out: GI; outline: as §1
# NCI-H460 = test: Growth inhibition of human NCI-H460 cells at 10 uM after 48 hrs by sulforhodamine B assay; details: NCI-H460, 48 h, read-out: GI; outline: as §1
# MDA-MB-231 = test: Growth inhibition of human MDA-MB-231 cells at 10 uM after 48 hrs by sulforhodamine B assay; details: MDA-MB-231, 48 h, read-out: GI; outline: as §1
# [16] = Growth inhibition of human DU145 cells at 10 uM after 48 hrs by sulforhodamine B assay; details: DU-145, 48 h, read-out: GI; outline: as §1
# [17] = Growth inhibition of human SF539 cells at 10 uM after 48 hrs by sulforhodamine B assay; details: SF-539, 48 h, read-out: GI; outline: as §1
# MDA-MB-468 = test: Growth inhibition of human MDA-MB-468 cells at 10 uM after 48 hrs by sulforhodamine B assay; details: MDA-MB-468, 48 h, read-out: GI; outline: as §1
# [18] = Growth inhibition of human UACC257 cells at 10 uM after 48 hrs by sulforhodamine B assay; details: UACC-257, 48 h, read-out: GI; outline: as §2
# SN12C = test: Growth inhibition of human SN12C cells at 10 uM after 48 hrs by sulforhodamine B assay; details: read-out: GI; outline: as §1
Structure (SMILES),inhibition of growth at 10 µM (M14),inhibition of growth at 10 µM [1],inhibition of growth at 10 µM [2],inhibition of growth at 10 µM [3],inhibition of growth at 10 µM (A549),inhibition of growth at 10 µM [4],inhibition of growth at 10 µM [5],inhibition of growth at 10 µM [6],inhibition of growth at 10 µM (KM12),inhibition of growth at 10 µM (K562),inhibition of growth at 10 µM (MDA-MB-435),inhibition of growth at 10 µM (MCF7),inhibition of growth at 10 µM [7],inhibition of growth at 10 µM [8],inhibition of growth at 10 µM (SK-MEL-28),inhibition of growth at 10 µM (NCI-H23),inhibition of growth at 10 µM [9],inhibition of growth at 10 µM [10],inhibition of growth at 10 µM (T47D),inhibition of growth at 10 µM [11],other results
COc1ccc(Cc2nnc(Nc3ccccc3)c3ccccc23)cc1,< 30%,< 30%,< 30%,< 30%,< 30%,< 30%,< 30%,< 30%,< 30%,< 30%,< 30%,< 30%,38%,< 30%,< 30%,< 30%,< 30%,< 30%,< 30%,< 30%,inhibition of growth at 10 µM [12]: < 30%; inhibition of growth at 10 µM [13]: < 30%; inhibition of growth at 10 µM (A498): 35%; inhibition of growth at 10 µM [14]: < 30%; inhibition of growth at 10 µM (NCI-H322M): < 30%; inhibition of growth at 10 µM (CCRF-CEM): < 30%; inhibition of growth at 10 µM (HT-29): < 30%; inhibition of growth at 10 µM [15]: 58%; inhibition of growth at 10 µM (NCI-H522): < 30%; inhibition of growth at 10 µM (NCI-H460): < 30%; inhibition of growth at 10 µM (MDA-MB-231): < 30%; inhibition of growth at 10 µM [16]: < 30%; inhibition of growth at 10 µM [17]: < 30%; inhibition of growth at 10 µM (MDA-MB-468): < 30%; inhibition of growth at 10 µM [18]: < 30%; inhibition of growth at 10 µM (SN12C): < 30%
COc1ccc(Cc2nnc(Nc3cccc(C(F)(F)F)c3)c3ccccc23)cc1,< 30%,< 30%,< 30%,40%,57%,35%,45%,< 30%,40%,49%,< 30%,35%,66%,< 30%,< 30%,42%,38%,49%,56%,31%,inhibition of growth at 10 µM [12]: 32%; inhibition of growth at 10 µM [13]: < 30%; inhibition of growth at 10 µM (A498): 40%; inhibition of growth at 10 µM [14]: < 30%; inhibition of growth at 10 µM (NCI-H322M): < 30%; inhibition of growth at 10 µM (CCRF-CEM): 39%; inhibition of growth at 10 µM (HT-29): 49%; inhibition of growth at 10 µM [15]: 87%; inhibition of growth at 10 µM (NCI-H522): 45%; inhibition of growth at 10 µM (NCI-H460): 50%; inhibition of growth at 10 µM (MDA-MB-231): 46%; inhibition of growth at 10 µM [16]: < 30%; inhibition of growth at 10 µM [17]: 36%; inhibition of growth at 10 µM (MDA-MB-468): 42%; inhibition of growth at 10 µM [18]: < 30%; inhibition of growth at 10 µM (SN12C): 46%
COc1ccc(Cc2nnc(Nc3ccc(C#N)cc3)c3ccccc23)cc1,< 30%,< 30%,< 30%,< 30%,< 30%,< 30%,< 30%,< 30%,< 30%,< 30%,< 30%,< 30%,49%,< 30%,< 30%,< 30%,< 30%,34%,50%,< 30%,inhibition of growth at 10 µM [12]: < 30%; inhibition of growth at 10 µM [13]: < 30%; inhibition of growth at 10 µM (A498): 30%; inhibition of growth at 10 µM [14]: < 30%; inhibition of growth at 10 µM (NCI-H322M): < 30%; inhibition of growth at 10 µM (CCRF-CEM): < 30%; inhibition of growth at 10 µM (HT-29): < 30%; inhibition of growth at 10 µM [15]: < 30%; inhibition of growth at 10 µM (NCI-H522): < 30%; inhibition of growth at 10 µM (NCI-H460): < 30%; inhibition of growth at 10 µM (MDA-MB-231): < 30%; inhibition of growth at 10 µM [16]: < 30%; inhibition of growth at 10 µM [17]: < 30%; inhibition of growth at 10 µM (MDA-MB-468): 30%; inhibition of growth at 10 µM [18]: < 30%; inhibition of growth at 10 µM (SN12C): < 30%
